pIC50: −log10 of the molar value. Active and inactive are the calls of the source. No cut-off for these calls is given here.

Data set [1] addresses CREB-binding protein/Histone acetyltransferase p300 (Homo sapiens, UniProt Q09472+Q92793). Put plainly: Inhibition of P300/CBP in human MV4-11 cells assessed as reduction in MYC expression after 4 hrs by luminescence based assay. It counts as cell-based. Put shortly:
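MV-4-11 cells plated at 10,000 per well in RPMI1640 with 10% FBS and 2 mM L-glutamine. Compounds added in DMSO at a final 0.1% and incubated 4 h at 37 °C before MYC expression read-out; EC50 derived.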

Data set [2] is filed under the species Homo sapiens. Put plainly: Selectivity ratio of IC50 for His tagged recombinant BRD4 bromodomain 1 (unknown origin) to IC50 for His tagged recombinant CBP (unknown origin).
A short description of data set [3]: Intrinsic clearance in mouse liver microsomes at 1 uM in presence of NADPH by LC-MS/MS analysis. It counts as ADME, microsome. As to conditions: read-out: CLH.
Data set [4] can be described thus: Intrinsic clearance in rat liver microsomes at 1 uM in presence of NADPH by LC-MS/MS analysis. It counts as ADME, microsome. As to conditions: read-out: CLH. A general note: Liver microsomes are vesicles of endoplasmic reticulum, rich in cytochrome P450 enzymes.
For data set [5], the target named is Bromodomain-containing protein 4 (Homo sapiens, UniProt O60885). Description: Inhibition of His tagged recombinant BRD4 bromodomain 1 (unknown origin) by TR-FRET assay. Put shortly:
(§1)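 Recombinant His-tagged bromodomains purified by Ni affinity, tag removed with thrombin, checked by mass spectrometry. Assay is TR-FRET competition against a biotinylated small-molecule ligand. Normalized inhibition vs concentration fit to 4-parameter Hill equation; […] for optimization.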
On the technique in general: Time-resolved FRET reads energy transfer from a long-lived donor to a nearby acceptor.

Data set [6] is described as follows: Intrinsic clearance in human liver microsomes at 1 uM in presence of NADPH by LC-MS/MS analysis. It counts as ADME, microsome. As to conditions: read-out: CLH.
The target in data set [7] is T1, CREB-binding protein (Homo sapiens, UniProt Q92793). Description: Inhibition of His tagged recombinant CBP (unknown origin) by TR-FRET assay. Put shortly:
as §1
Target sequence in this assay (Q92793 whole entry): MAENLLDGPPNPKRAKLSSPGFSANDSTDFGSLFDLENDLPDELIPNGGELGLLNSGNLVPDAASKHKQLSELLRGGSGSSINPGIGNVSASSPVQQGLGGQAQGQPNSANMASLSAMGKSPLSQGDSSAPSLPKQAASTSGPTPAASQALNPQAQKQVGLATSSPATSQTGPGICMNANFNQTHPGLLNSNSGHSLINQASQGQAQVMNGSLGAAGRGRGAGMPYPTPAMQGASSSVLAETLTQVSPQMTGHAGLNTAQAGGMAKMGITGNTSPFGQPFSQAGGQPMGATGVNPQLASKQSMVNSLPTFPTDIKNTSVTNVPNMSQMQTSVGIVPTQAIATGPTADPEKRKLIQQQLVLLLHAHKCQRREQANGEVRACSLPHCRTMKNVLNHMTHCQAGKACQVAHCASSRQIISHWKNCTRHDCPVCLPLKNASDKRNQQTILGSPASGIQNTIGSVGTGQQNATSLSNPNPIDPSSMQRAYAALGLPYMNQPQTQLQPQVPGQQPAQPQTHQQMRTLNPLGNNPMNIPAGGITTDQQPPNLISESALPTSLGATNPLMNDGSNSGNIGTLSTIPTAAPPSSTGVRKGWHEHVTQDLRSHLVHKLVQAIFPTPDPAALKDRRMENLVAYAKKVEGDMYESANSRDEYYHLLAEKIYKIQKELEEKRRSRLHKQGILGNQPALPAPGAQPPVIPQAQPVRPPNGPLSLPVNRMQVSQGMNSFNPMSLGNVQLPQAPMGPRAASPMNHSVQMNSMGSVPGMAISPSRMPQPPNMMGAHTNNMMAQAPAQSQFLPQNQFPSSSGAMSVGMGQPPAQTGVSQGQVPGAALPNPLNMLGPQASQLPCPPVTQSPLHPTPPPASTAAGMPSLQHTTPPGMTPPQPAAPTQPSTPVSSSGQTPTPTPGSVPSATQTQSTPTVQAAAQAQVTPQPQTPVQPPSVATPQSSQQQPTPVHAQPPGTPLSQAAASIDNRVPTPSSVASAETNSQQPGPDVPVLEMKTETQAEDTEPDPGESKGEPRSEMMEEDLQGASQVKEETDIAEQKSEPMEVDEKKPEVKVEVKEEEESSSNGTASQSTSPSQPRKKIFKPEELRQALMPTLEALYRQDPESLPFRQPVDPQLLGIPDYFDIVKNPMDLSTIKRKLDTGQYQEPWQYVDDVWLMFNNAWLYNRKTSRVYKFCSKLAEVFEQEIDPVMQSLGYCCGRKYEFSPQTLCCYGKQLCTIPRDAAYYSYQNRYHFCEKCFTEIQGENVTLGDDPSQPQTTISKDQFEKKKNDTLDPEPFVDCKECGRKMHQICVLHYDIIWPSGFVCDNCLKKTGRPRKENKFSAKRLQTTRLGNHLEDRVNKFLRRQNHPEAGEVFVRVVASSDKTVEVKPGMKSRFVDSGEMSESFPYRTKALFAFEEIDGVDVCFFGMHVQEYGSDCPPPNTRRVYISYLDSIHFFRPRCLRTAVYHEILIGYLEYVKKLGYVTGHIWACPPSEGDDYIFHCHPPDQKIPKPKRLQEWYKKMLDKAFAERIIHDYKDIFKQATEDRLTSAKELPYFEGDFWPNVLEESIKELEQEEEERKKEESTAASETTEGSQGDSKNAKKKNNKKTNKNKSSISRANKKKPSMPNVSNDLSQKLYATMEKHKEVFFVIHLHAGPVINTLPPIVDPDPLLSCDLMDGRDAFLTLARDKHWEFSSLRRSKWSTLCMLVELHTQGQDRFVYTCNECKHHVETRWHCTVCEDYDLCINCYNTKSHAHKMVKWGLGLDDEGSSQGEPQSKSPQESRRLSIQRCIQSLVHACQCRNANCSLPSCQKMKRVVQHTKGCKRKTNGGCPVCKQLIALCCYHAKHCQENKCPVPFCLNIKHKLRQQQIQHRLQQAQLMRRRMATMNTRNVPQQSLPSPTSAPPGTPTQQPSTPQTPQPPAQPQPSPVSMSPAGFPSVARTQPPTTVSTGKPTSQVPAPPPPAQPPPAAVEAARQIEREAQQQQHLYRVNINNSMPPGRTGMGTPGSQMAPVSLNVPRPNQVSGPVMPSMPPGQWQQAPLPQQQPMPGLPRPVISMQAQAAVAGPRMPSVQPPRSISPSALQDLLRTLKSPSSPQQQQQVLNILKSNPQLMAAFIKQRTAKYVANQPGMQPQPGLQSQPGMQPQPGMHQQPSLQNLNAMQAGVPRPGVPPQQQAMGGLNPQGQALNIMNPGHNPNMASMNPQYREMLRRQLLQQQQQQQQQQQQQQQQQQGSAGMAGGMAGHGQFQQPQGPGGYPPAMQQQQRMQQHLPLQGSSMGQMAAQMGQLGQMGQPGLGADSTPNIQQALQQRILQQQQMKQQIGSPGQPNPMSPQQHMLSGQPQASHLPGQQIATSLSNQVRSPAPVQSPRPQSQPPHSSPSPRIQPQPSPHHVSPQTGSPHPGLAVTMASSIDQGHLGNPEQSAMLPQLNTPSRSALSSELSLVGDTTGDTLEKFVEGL

The target in data set [8] is T1, CREB-binding protein. Description: Inhibition of His tagged recombinant CBP (unknown origin) at 50 uM by HTS assay. The gist of the method: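 HTS TR-FRET competition of biotinylated ligand binding to recombinant His-tagged CBP bromodomain (tag thrombin-cleaved after Ni affinity). Highest concentration tested 50 μM. IC50 from 4-parameter Hill fit of normalized inhibition, reported as geometric mean of 2–8 replicates.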
Target sequence in this assay (Q92793 2-2442 limits assumed): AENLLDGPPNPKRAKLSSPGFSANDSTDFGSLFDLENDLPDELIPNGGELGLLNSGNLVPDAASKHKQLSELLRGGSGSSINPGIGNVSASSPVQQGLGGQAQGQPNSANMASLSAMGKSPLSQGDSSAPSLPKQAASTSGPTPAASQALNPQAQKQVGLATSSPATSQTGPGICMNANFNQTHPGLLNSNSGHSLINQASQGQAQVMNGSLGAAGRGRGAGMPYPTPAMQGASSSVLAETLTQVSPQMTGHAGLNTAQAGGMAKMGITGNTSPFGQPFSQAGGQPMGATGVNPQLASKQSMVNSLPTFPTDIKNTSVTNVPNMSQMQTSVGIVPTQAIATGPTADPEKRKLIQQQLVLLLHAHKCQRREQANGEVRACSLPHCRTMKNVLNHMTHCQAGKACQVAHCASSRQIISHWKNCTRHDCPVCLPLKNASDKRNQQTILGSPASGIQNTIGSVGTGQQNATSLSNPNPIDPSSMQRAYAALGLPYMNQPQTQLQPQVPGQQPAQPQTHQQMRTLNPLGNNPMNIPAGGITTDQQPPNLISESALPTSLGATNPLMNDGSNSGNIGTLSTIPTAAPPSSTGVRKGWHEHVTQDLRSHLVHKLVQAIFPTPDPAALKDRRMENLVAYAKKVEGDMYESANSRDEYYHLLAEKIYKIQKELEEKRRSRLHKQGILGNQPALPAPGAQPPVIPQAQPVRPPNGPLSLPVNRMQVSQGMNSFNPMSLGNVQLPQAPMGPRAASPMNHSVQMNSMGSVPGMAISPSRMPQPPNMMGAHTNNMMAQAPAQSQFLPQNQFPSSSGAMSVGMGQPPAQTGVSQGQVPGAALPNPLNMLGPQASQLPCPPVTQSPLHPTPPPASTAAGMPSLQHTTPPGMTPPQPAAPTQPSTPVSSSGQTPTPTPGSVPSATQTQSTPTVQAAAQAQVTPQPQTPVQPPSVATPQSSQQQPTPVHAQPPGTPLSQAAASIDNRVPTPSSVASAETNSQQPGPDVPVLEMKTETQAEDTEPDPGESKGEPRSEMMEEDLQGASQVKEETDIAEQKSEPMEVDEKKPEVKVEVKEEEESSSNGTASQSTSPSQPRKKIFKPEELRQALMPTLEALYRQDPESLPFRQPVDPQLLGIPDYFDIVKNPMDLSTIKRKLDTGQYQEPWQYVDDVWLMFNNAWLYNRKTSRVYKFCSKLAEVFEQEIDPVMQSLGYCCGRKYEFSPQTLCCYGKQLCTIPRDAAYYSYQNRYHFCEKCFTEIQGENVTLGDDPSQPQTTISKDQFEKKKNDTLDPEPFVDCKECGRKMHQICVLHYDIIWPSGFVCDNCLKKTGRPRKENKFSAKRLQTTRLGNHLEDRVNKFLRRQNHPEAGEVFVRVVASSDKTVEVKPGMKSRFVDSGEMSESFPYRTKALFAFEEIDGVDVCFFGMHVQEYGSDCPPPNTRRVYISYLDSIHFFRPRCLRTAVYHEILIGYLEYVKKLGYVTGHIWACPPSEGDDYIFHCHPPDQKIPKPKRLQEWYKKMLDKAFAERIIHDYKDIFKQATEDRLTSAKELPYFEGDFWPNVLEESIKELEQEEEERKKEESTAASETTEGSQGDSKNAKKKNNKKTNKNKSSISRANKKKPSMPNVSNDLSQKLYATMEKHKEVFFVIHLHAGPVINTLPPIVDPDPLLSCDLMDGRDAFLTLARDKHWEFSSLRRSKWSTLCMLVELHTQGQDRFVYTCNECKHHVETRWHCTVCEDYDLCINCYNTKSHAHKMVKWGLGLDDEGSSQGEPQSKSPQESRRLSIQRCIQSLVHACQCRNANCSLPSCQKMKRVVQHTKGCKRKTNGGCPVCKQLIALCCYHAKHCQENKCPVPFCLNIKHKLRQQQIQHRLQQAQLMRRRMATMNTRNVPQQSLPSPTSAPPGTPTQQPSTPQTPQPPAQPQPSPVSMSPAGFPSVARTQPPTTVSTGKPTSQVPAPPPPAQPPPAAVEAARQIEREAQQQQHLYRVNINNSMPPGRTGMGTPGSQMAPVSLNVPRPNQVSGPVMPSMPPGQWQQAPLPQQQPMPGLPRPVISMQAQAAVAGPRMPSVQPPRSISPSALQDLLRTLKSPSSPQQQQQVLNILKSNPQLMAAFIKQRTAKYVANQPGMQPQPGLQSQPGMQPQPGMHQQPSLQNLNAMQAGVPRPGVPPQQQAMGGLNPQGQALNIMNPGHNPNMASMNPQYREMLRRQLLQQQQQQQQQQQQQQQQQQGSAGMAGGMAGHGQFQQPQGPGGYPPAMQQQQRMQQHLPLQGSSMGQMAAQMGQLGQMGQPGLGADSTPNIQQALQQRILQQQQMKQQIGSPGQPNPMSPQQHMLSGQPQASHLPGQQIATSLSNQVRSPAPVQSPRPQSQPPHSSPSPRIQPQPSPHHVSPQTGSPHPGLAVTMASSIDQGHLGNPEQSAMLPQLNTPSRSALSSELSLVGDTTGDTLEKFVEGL

The target in data set [9] is T2, Bromodomain-containing protein 9 (Homo sapiens, UniProt Q9H8M2).
T2 sequence (Q9H8M2 whole entry): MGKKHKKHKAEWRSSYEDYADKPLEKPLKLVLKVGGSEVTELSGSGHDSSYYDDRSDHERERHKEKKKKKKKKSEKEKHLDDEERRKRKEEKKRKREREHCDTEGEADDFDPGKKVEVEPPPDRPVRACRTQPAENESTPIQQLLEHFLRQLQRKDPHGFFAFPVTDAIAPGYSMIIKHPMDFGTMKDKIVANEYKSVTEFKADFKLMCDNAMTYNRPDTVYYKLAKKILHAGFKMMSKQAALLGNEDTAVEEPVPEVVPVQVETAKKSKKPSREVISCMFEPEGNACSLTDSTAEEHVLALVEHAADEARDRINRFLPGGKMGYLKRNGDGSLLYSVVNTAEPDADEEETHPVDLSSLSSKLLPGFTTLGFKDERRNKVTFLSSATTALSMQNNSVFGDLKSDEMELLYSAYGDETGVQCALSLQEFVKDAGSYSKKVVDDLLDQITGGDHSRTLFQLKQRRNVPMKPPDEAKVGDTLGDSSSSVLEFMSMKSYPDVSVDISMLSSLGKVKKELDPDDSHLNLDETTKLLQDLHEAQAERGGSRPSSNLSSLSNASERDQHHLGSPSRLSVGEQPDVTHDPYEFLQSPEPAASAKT
Description: Inhibition of His tagged recombinant BRD9 (unknown origin) by TR-FRET assay. Put shortly:
as §1

Data set [10] has as its target Chromatin remodeling regulator CECR2 (Homo sapiens, UniProt Q9BXF3). Put plainly: Inhibition of His tagged recombinant CECR2 (unknown origin) by TR-FRET assay. Put shortly:
as §1

The species entered for data set [11] is Homo sapiens. Description: Selectivity ratio of IC50 for His tagged recombinant CBP (unknown origin) to IC50 for His tagged recombinant BRD4 bromodomain 1 (unknown origin).

For the compound `Cn1cc(-c2cc3c(cc2C(F)F)N(c2cc(N4CCOCC4)c4c(c2)n(C)c(=O)n4C)CCC3)cn1`, the EC50 (in general, the midpoint of the concentration-response curve) in data set [1] stood at 0.012 µM. Besides, the Ratio IC50 in data set [2] turned out to be 310. The CLint scaled at 1 µM stood at 2.88 L/h/kg in data set [3], 1.38 L/h/kg in [4] and 0.9 L/h/kg in [6]. For the same compound, the pIC50 (usually the negative decadic logarithm of the IC50, by convention in mol/L) was 5.96 in data set [5] and 8.44 in data set [7].

For `COC(=O)c1c[nH]c2ccccc12`, the Ratio IC50 in [2] was over 1. For the same compound, the inhibition result in data set [8] was “Active”. In addition, the pIC50 in data set [5] was under 4.00; in data set [7] it was 4.00.

`CCOC(=O)c1cnc2ccc(C(=O)OC)cc2c1Nc1cccc(C(=O)O)c1`: the Ratio IC50 in data set [2] was over 87. The results for the pIC50 in data set [5] and in data set [7] were under 4.70 and 6.64, respectively.

`CN1C(=O)CCc2ccc(N3CCCc4cc(-c5cnn(C)c5)c(C(F)F)cc43)cc21`: in data set [2], the Ratio IC50 was over 530. Moreover, the negative logarithm of the IC50 (pIC50) is under 4.70 in [5] and 7.42 in data set [7].

On to `CNC(=O)N1CCOc2ccc(N3CCCc4cc(-c5cnn(C)c5)c(C(F)F)cc43)cc2C1`, for which the Ratio IC50 in data set [2] is 570. The values for the negative-log IC50 (pIC50) in data set [5] and in [7] were 5.13 and 7.89, respectively.

On to `CCC(=O)N1CCCc2cc(NS(=O)(=O)c3ccc(F)cc3C)ccc21`, for which the Ratio IC50 in [2] is 25. For the same compound, the negative-log IC50 (pIC50) in [5] is 4.13; in data set [7], 5.52.

Take `C[C@@H]1CC(=O)Nc2cccc(N3CCCc4cc(-c5cnn(C)c5)c(C(F)F)cc43)c2N1`: the Ratio IC50 in [2] stood at 1300. The negative logarithm of the IC50 (pIC50) in data set [9] was under 4.70; in [10], under 4.70; in data set [5] it was 5.35; in [7], 8.47.

As for `C[C@H]1Nc2c(cccc2N2CCCc3cc(-c4cnn(C)c4)c(C(F)F)cc32)NC1=O`, in data set [5], the pIC50 was under 4.70.

With `CNC(=O)c1cnn2c(C3CCCN3)ccnc12` (stereo not given), in data set [2], the Ratio IC50 is over 2.6. The negative-log IC50 (pIC50) is under 4.08 in [5] and 4.49 in data set [7].

On to `COc1cccc2c1N(CCCNC(=O)c1cccc3c1N[C@H](C)C(=O)N3)CCC2`, for which the Ratio IC50 in [2] was determined as 22. Besides, the negative logarithm of the IC50 (pIC50) in data set [5] is 4.89.

For the compound `C[C@@H]1CC(=O)Nc2cccc(-c3ccc4c(c3)c(-c3cnn(C)c3)nn4C)c2N1`, the Ratio IC50 in [2] stood at 370.

Take `CNC(=O)Nc1cc(OC)cc(N2CCCc3cc(-c4cnn(C)c4)c(C(F)F)cc32)n1`: in [2], the Ratio IC50 is over 170. Also, the negative-log IC50 (pIC50) in [5] was under 4.70.

As to `CNC(=O)c1c[nH]c2cnc(N3CCCc4cc(-c5cnn(C)c5)c(C(F)F)cc43)cc12`, the EC50 in [1] is 0.36 µM. Also, the Ratio IC50 in [2] turned out to be 780. Further, the CLint scaled at 1 µM was 2.34 L/h/kg in data set [3], 1.02 L/h/kg in data set [4] and 0.414 L/h/kg in data set [6]. The negative-log IC50 (pIC50) in data set [5] is 5.41.

In the case of `CNC(=O)c1cnn2ccc(N3CCCc4cc(-c5cnn(C)c5)c(C(F)F)cc43)nc12`, the Ratio IC50 in data set [2] was over 14. Besides, the pIC50 in data set [5] is under 4.70; in [7], 5.85.

`CC(=O)N1CCc2c(cc(N3CCCc4cc(-c5cnn(C)c5)c(C(F)F)cc43)c(=O)n2C)C1`: the Ratio IC50 in data set [2] is over 430. Further, the pIC50 in data set [5] is under 4.70.

On to `Cn1c(=O)sc2cc(N)ccc21`, for which the inhibition result in data set [8] was “Active”. Moreover, the pIC50 in [5] and in data set [7] was under 4.00 throughout.

For `CCC(=O)N1CCOc2c(cc(-c3ccc(OC)c(OC)c3)cc2OC[C@H]2CCCN(C)C2)C1`, the Ratio IC50 in data set [2] stood at 34.

Regarding `Cn1cc(-c2cc3c(cc2C(F)F)N(c2ccc4sc(=O)n(C)c4c2)CCC3)cn1`, the CLint scaled at 1 µM in [3] is 4.26 L/h/kg; in data set [4] it was 2.34 L/h/kg; in [6], 1.02 L/h/kg. The pIC50 in data set [5] was 4.74.

As to `Cc1ccc(S(=O)(=O)Nc2ccc3c(c2)CCC(=O)N3C)s1`, the Ratio IC50 in data set [2] amounted to 0.23; in [11], 4.4. Moreover, the pIC50 was 5.28 in [5] and 4.64 in data set [7].

For the compound `CNC(=O)Nc1cc(OC)cc(NC(=O)NS(=O)(=O)c2cc(C)c(CCOC)s2)n1`, in data set [2], the Ratio IC50 is over 74. Further, the pIC50 in data set [5] is under 4.70; in data set [7], 6.57.

Turning to `Cn1cc(-c2cc3c(cc2C(F)F)N(c2ccc4c(c2)n(C)c(=O)n4C)CCC3)cn1`, the half-maximal effective concentration (EC50) in [1] turned out to be 1 µM. Also, the Ratio IC50 in data set [2] is 210. For the same compound, the results for the CLint scaled at 1 µM in data set [3], in [4] and in data set [6] were 3.66 L/h/kg, 2.28 L/h/kg and 0.96 L/h/kg, respectively. Moreover, the results for the pIC50 in data set [5] and in data set [7] were 5.39 and 7.70, respectively.

For the compound `CNC(=O)c1ccc2nccc(N3CCCc4cc(-c5cnn(C)c5)c(C(F)F)cc43)c2c1`, in data set [2], the Ratio IC50 is over 590. Besides, the negative logarithm of the IC50 (pIC50) in data set [5] is under 4.70.

`CC(=O)N1CCc2c(cc(-c3cccc(Cl)c3)c(=O)n2CC2CC2)C1`: the Ratio IC50 in data set [2] was 96. For the same compound, the pIC50 in [5] was 4.28; in data set [7], 6.27.

`CC(=O)N1CCCc2cc(N3CCCc4cc(-c5cnn(C)c5)c(C(F)F)cc43)ccc21`: in [2], the Ratio IC50 is over 15. Further, the negative logarithm of the IC50 (pIC50) in data set [5] was 5.16; in [7], 6.35.

Consider `CNC(=O)c1c[nH]c2ccc(N3CCCc4cc(-c5cnn(C)c5)c(C(F)F)cc43)cc12`, for which the EC50 in data set [1] worked out at 2.2 µM. Also, in data set [2], the Ratio IC50 was found to be 1300. Also, the CLint scaled at 1 µM came out at 2.82 L/h/kg in data set [3], 1.2 L/h/kg in data set [4] and 0.78 L/h/kg in data set [6]. In addition, the values for the negative-log IC50 (pIC50) in data set [5] and in data set [7] were 4.92 and 8.02, respectively.

The record behind these values is ChEMBL document CHEMBL4028905, “A Unique Approach to Design Potent and Selective Cyclic Adenosine Monophosphate Response Element Binding Protein, Binding Protein (CBP) Inhibitors” (J Med Chem, 2017).
